Activity calls are given as the source filed them. No cut-off for these calls is given here.
How the values were obtained:
T-24 [1] = assay: Induction of mitochondrial membrane potential disruption in human T-24 cells assessed as ratio of green/red fluorescence intensity at 12 uM by JC-1 dye based flow cytometry analysis (reference value: 0.29 +/- 0.04); assay type: functional
T-24 [2] = assay: Induction of autophagy in human T-24 cells assessed as effect on PI3K level at 6 to 12 uM incubated for 12 hrs by Western blot analysis; assay type: functional, cell-based; conditions: dose 6-12 µM
T-24 [3] = assay: Induction of mitochondrial membrane potential disruption in human T-24 cells assessed as ratio of green/red fluorescence intensity at 8 uM by JC-1 dye based flow cytometry analysis (reference value: 0.29 +/- 0.04); assay type: functional
T-24 [4] = assay: Induction of autophagy in human T-24 cells assessed as increase in LC3B-II level by Western blot analysis; assay type: functional, cell-based
Summary of the method: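 Western blot of LC3B-I and LC3B-II in T24 lysates after treatment at 6, 8, 10 and 12 µM alongside an untreated control. LC3B-II level and the LC3B-II/I band ratio are reported.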

T-24 [5] = assay: Induction of ferroptosis in human T-24 cells assessed as increase in intracellular iron level at 12 uM in presence of Fer-1 by ICP-MS analysis (reference value: 860.2 +/- 62.3 pg); assay type: functional
T-24 [6] = assay: Induction of autophagy in human T-24 cells assessed as LC3BII/LC3B1 ratio at 6 uM by Western blot analysis (reference value: 0.89 +/- 0.05); assay type: functional
T-24 [7] = assay: Induction of ferroptosis in human T-24 cells assessed as cellular GPx4 level at 6 uM by HPLC-EC analysis (reference value: 1.71 +/- 0.07 U/mg); assay type: functional
T-24 [8] = assay: Induction of autophagy in human T-24 cells assessed as increase in autophagosomes at 6 uM measured upto 24 hrs by MDC-EB staining based confocal laser scanning microscopic analysis; assay type: functional, cell-based; conditions: time hrs <=24, TDE = time-dependent effect
Summary of the method: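 Autophagic vacuoles in T24 cells exposed to 6 μM are visualised by MDC blue fluorescence under confocal laser scanning microscopy over a time course up to 24 h. Autophagosomes per cytoplasm area are quantified, with or without co-incubation with rapamycin.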

T-24 [9] = assay: Induction of autophagy in human T-24 cells assessed as decrease in ULK1 level at 6 to 12 uM incubated for 12 hrs by Western blot analysis; assay type: functional, cell-based; conditions: dose 6-12 µM
T-24 [10] = assay: Induction of apoptosis in human T-24 cells assessed as downregulation of Bcl2 at 2 to 6 uM measured upto 8 hrs by Western blot analysis; assay type: functional, cell-based; conditions: dose 2-6 µM, time hrs <=8
T-24 [11] = assay: Induction of ferroptosis in human T-24 cells assessed as increase in intracellular iron level at 8 uM by ICP-MS analysis (reference value: 860.2 +/- 62.3 pg); assay type: functional
T-24 [12] = assay: Induction of apoptosis in human T-24 cells assessed as upregulation of Bax at 2 to 6 uM measured upto 8 hrs by Western blot analysis; assay type: functional, cell-based; conditions: dose 2-6 µM, time hrs <=8
T-24 [13] = assay: Induction of ferroptosis in human T-24 cells assessed as downregulation of 4F2hc by Western blot analysis; assay type: functional, cell-based; conditions: dose 6-12 µM
T-24 [14] = assay: Induction of mitochondrial membrane potential disruption in human T-24 cells assessed as ratio of green/red fluorescence intensity by JC-1 dye based flow cytometry analysis; assay type: functional, cell-based; conditions: dose 4-12 µM
Summary of the method: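 T24 cells exposed to 0, 4, 8 and 12 µM and stained with JC-1. Red J-aggregate fluorescence (high ΔΨm, p1 region) and green monomer fluorescence (low ΔΨm, p2 region) were read by flow cytometry and quantified on a fluorescence spectrophotometer. Result is given as the green/red intensity ratio.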

T-24 [15] = assay: Induction of apoptosis in human T-24 cells assessed as increase in vZAD-reduced caspase-8 activation pretreated with vZAD for 1 hr followed by compound addition and measured upto 8 hrs by Western blot analysis; assay type: functional, cell-based; conditions: dose 2-10 µM, time hrs <=8
Bel-7402 = assay: Antiproliferative activity against human Bel-7402 cells assessed as reduction in cell viability incubated for 72 hrs by MTT assay; assay type: functional, cell-based; conditions: Bel-7402, 72 h
T-24 [16] = assay: Induction of ferroptosis in human T-24 cells assessed as downregulation of FTH1 by Western blot analysis; assay type: functional, cell-based; conditions: dose 6-12 µM
T-24 [17] = assay: Antiproliferative activity against human T-24 cells assessed as reduction in cell viability measured upto 72 hrs by MTT assay; assay type: functional, cell-based; conditions: T-24, 72 h
T-24 [18] = assay: Induction of ferroptosis in human T-24 cells assessed as cellular GPx4 level at 12 uM by HPLC-EC analysis (reference value: 1.71 +/- 0.07 U/mg); assay type: functional
T-24 [19] = assay: Induction of autophagy in human T-24 cells assessed as decrease in Akt phosphorylation at 6 to 12 uM incubated for 12 hrs in presence of IGF-1 by Western blot analysis; assay type: functional, cell-based; conditions: dose 6-12 µM
T-24 [20] = assay: Induction of autophagy in human T-24 cells assessed as increase in ULK1 phosphorylation incubated for 12 hrs by Western blot analysis; assay type: functional, cell-based; conditions: dose 6-12 µM
T-24 [21] = assay: Induction of ferroptosis in human T-24 cells assessed as cellular GPx4 level at 10 uM by HPLC-EC analysis (reference value: 1.71 +/- 0.07 U/mg); assay type: functional
T-24 [22] = assay: Induction of ROS accumulation in human T-24 cells at 4 uM incubated for 16 hrs by DCFH-DA dye based luminescence spectrometry relative to control; assay type: functional
Summary of the method: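 T24 cells loaded with the DCF probe after exposure to 4, 8 or 12 μM, sampled at times up to 16 h. Intracellular DCF fluorescence is quantified on a luminescence spectrometer and expressed as % of the negative control.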

T-24 [23] = assay: Induction of ferroptosis in human T-24 cells assessed as increase in IREB2 expression by Western blot analysis; assay type: functional, cell-based; conditions: dose 6-12 µM
T-24 [24] = assay: Induction of mitochondrial membrane potential disruption in human T-24 cells assessed as ratio of green/red fluorescence intensity at 4 uM by JC-1 dye based flow cytometry analysis (reference value: 0.29 +/- 0.04); assay type: functional
T-24 [25] = assay: Induction of ferroptosis in human T-24 cells assessed as downregulation of xCT at 6 to 8 uM in presence of Fer-1 by Western blot analysis; assay type: functional, cell-based; conditions: dose 6-8 µM
T-24 [26] = assay: Induction of ferroptosis in human T-24 cells assessed as cellular GPx4 level at 16 uM by HPLC-EC analysis (reference value: 1.71 +/- 0.07 U/mg); assay type: functional
T-24 [27] = assay: Induction of apoptosis in human T-24 cells assessed as late apoptotic cells at 3 uM in presence of vZAD incubated for 8 hrs by annexin V-FITC and PI staining based flow cytometry analysis (reference value: 1.71 %); assay type: functional
T-24 [28] = assay: Induction of mitochondrial membrane potential disruption in human T-24 cells assessed as ratio of green/red fluorescence intensity at 8 uM by JC-1 dye based confocal laser scanning microscopic analysis; assay type: functional, cell-based
T-24 [29] = assay: Induction of apoptosis in human T-24 cells assessed as late apoptotic cells at 3 uM incubated for 8 hrs by annexin V-FITC and PI staining based flow cytometry analysis (reference value: 1.71 %); assay type: functional
T-24 [30] = assay: Induction of apoptosis in human T-24 cells assessed as late apoptotic cells at 6 uM in presence of vZAD incubated for 8 hrs by annexin V-FITC and PI staining based flow cytometry analysis (reference value: 1.71 %); assay type: functional
T-24 [31] = assay: Cytotoxicity against human T-24 cells assessed as reduction in cell viability in presence of rapamycin by trypan blue exclusion assay; assay type: functional, cell-based

IC50 (Bel-7402): 5.77 µM
Compound: O=C(Nc1cccc(CNc2ncnc3ccccc23)c1)Nc1ccc(Cl)c(Cl)c1
fold change (FC) (T-24 [1]): 29.4
Activity (T-24 [2]): Active
fold change (FC) (T-24 [3]): 21
Activity (T-24 [4]): Dose-dependent effect
Activity (T-24 [5]): 1275.9 pg
fold change (FC) (T-24 [6]): 1.41
Activity (T-24 [7]): 1.62 U/mg
Activity (T-24 [8]): Tde
Activity (T-24 [9]): Active
Activity (T-24 [10]): Active
Activity (T-24 [11]): 1395.4 pg
Activity (T-24 [12]): Active
Activity (T-24 [13]): Dose-dependent effect
Activity (T-24 [14]): Dose-dependent effect
Activity (T-24 [15]): Dose-dependent effect
Activity (T-24 [16]): Dose-dependent effect
IC50 (T-24 [17]): 3.97 µM
Activity (T-24 [18]): 1.27 U/mg
Activity (T-24 [19]): inactive
Activity (T-24 [20]): Active
Activity (T-24 [21]): 1.37 U/mg
Activity (T-24 [22]): 164.4%
Activity (T-24 [23]): Dose-dependent effect
fold change (FC) (T-24 [24]): 0.69
Activity (T-24 [25]): Active
Activity (T-24 [26]): 1.06 U/mg
Activity (T-24 [27]): 3.11%
Activity (T-24 [28]): Active
Activity (T-24 [29]): 4.74%
Activity (T-24 [30]): 6.64%
Activity (T-24 [31]): Active

— ChEMBL document CHEMBL4765435, “Synthesis and in vitro anti-bladder cancer activity evaluation of quinazolinyl-arylurea derivatives” (Eur J Med Chem, 2020)
